# From ChEMBL document CHEMBL3102843, “Synthesis and antifungal activity of substituted 2,4,6-pyrimidinetrione carbaldehyde hydrazones” (Bioorg Med Chem, 2014)
# Active and inactive are the calls of the source. Unless noted, no cut-off for these calls is given here.
# Tests used:
# Candida albicans [1] = assay: Antifungal activity against Candida albicans ATCC 10231 at 62 ug/ml after 48 to 72 hrs by broth microdilution method; type: functional
# Nakaseomyces glabratus [2] = assay: Antifungal activity against Candida glabrata ATCC 48435 after 48 to 72 hrs by broth microdilution method; type: functional
# How it was run: (§1)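 Broth microdilution per NCCLS. Organisms were subcultured on Sabouraud agar. Inoculum was 5–7 colonies from YM agar in sterile water, adjusted to 0.5 McFarland at 530 nm (1–5×10⁶ cells/mL stock), held 30 min at RT, then diluted 1:50 in HEPES-buffered RPMI 1640. DMSO stocks were twofold-diluted, with final DMSO ≤1%. Plates ran 48–72 h at 35 °C, humid. MIC is the lowest concentration giving ≥80% growth reduction vs drug-free wells, scored visually. Fluconazole or amphotericin B ran as drug control.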
# Candida albicans [3] = assay: Antifungal activity against Candida albicans ATCC 10231 after 48 to 72 hrs by broth microdilution method; type: functional; how it was run: as §1
# Nakaseomyces glabratus [4] = assay: Antifungal activity against Candida glabrata ATCC 48435 at 125 ug/ml after 48 to 72 hrs by broth microdilution method; type: functional, organism-based
# How it was run: (§2)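 Broth microdilution per NCCLS. Inocula come from 5–7 colonies on YM agar, suspended in sterile water and adjusted to 0.5 McFarland at 530 nm (stock 1×10⁶–5×10⁶ cells/mL), then diluted 1:50 in HEPES-buffered RPMI 1640. Compounds in DMSO (final ≤1%) are added as a 10-fold dilution into the suspension. Plates run 48–72 h at 35 °C, humid. Growth is scored visually; the endpoint is ≥80% reduction versus drug-free wells.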
# Candida albicans [5] = assay: Antifungal activity against Candida albicans ATCC 10231 at 125 ug/ml after 48 to 72 hrs by broth microdilution method; type: functional, organism-based; how it was run: as §2
# Nakaseomyces glabratus [6] = assay: Antifungal activity against Candida glabrata CS 177.93 at 0.195 to 100 uM after 24 to 48 hrs in presence of 3% ethanol; type: functional, organism-based
# How it was run: (§3)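 Cells grown overnight in YPD at 30 °C, washed, then seeded at ~10³ cells/well (10⁴ cells/mL) in YPD (2% glucose), YPG (3% glycerol) or YPE (3% ethanol), pH 6.5. Drug at 0 and 0.195–100, final DMSO 0.5%. Two repeat experiments.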
# Nakaseomyces glabratus [7] = assay: Antifungal activity against Candida glabrata CS 177.93 at 0.195 to 100 uM after 24 to 48 hrs in presence of 3% glycerol; type: functional, organism-based; how it was run: as §3
# Nakaseomyces glabratus [8] = assay: Antifungal activity against Candida glabrata CS 177.93 at 0.195 to 100 uM after 24 to 48 hrs in presence of 2% glucose; type: functional, organism-based; how it was run: as §3
# Candida albicans [9] = assay: Antifungal activity against Candida albicans SC5314 at 0.195 to 100 uM after 24 to 48 hrs in presence of 3% ethanol; type: functional, organism-based; how it was run: as §3
# Candida albicans [10] = assay: Antifungal activity against Candida albicans SC5314 at 0.195 to 100 uM after 24 to 48 hrs in presence of 3% glycerol; type: functional, organism-based; how it was run: as §3
# Candida albicans [11] = assay: Antifungal activity against Candida albicans SC5314 at 0.195 to 100 uM after 24 to 48 hrs in presence of 2% glucose; type: functional, organism-based; how it was run: as §3
# Candida albicans [12] = assay: Antifungal activity against Candida albicans; type: functional, organism-based; how it was run: as §1
# HepG2 [13] = assay: Cytotoxicity against human HepG2 cells assessed as cell viability at 2 to 200 ug/ml after 24 hrs by MTT assay; type: cell-based; details: hepg2, 24 h
# How it was run: (§4)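 MTT (tetrazolium) assay in Vero and HepG2 cells. Cells were pre-grown 24 h at 37 °C/5% CO₂ in DMEM with 10% FBS. Compounds diluted in media at the fungal MIC and at 5×, 10× and 100× MIC, then exposed 24 h. Dye was added for 1–4 h, then stop solution for 1 h at RT; A570 read. Viability was taken as % of 1% DMSO no-drug wells, with 0.1% saponin as death control. Triplicate, mean ± SD.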
# [14] = Cytotoxicity against african green monkey Vero cells assessed as cell viability at 10 times MIC80 for fungus after 24 hrs by MTT assay; type: cell-based; details: chlorocebus sabaeus, read-out: Activity; how it was run: as §4
# Nakaseomyces glabratus [15] = assay: Antifungal activity against Candida glabrata ATCC 48435 at 62 ug/ml after 48 to 72 hrs by broth microdilution method; type: functional
# Nakaseomyces glabratus [16] = assay: Antifungal activity against Candida glabrata ATCC 48435 at 31 ug/ml after 48 to 72 hrs by broth microdilution method; type: functional
# Nakaseomyces glabratus [17] = assay: Antifungal activity against Candida glabrata ATCC 48435 at 16 ug/ml after 48 to 72 hrs by broth microdilution method; type: functional
# Candida albicans [18] = assay: Antifungal activity against Candida albicans ATCC 10231 at 8 ug/ml after 48 to 72 hrs by broth microdilution method; type: functional
# [19] = Cytotoxicity against african green monkey Vero cells assessed as cell viability at 2 to 200 ug/ml after 24 hrs by MTT assay; type: cell-based; details: chlorocebus sabaeus, read-out: Activity; how it was run: as §4
# Candida albicans [20] = assay: Antifungal activity against Candida albicans ATCC 10231 at 16 ug/ml after 48 to 72 hrs by broth microdilution method; type: functional
# HepG2 [21] = assay: Cytotoxicity against human HepG2 cells assessed as cell viability at 8 to 800 ug/ml after 24 hrs by MTT assay; type: cell-based; details: hepg2, 24 h; how it was run: as §4
# [22] = Cytotoxicity against african green monkey Vero cells assessed as cell viability at 8 to 800 ug/ml after 24 hrs by MTT assay; type: cell-based; details: chlorocebus sabaeus, read-out: Activity; how it was run: as §4
Compound,Activity (Nakaseomyces glabratus [4]),Activity (Candida albicans [5]),other results
CN1C(=O)C(/C=N/NC(=O)c2ccc([N+](=O)[O-])cc2)C(=O)N(C)C1=O,,,inhibition at 62 µg/mL (Candida albicans [1]): < 50%; MIC80 (Nakaseomyces glabratus [2]): 125 µg/mL; MIC80 (Candida albicans [3]): 62 µg/mL
CN1C(=O)C(C(=O)c2cccnc2)C(=O)N(C)C1=O,inactive,inactive,
COc1ccc(C(=O)N/N=C/C2C(=O)N(C)C(=O)N(C)C2=O)cc1,,,inhibition at 62 µg/mL (Candida albicans [1]): < 50%; MIC80 (Nakaseomyces glabratus [2]): 31 µg/mL; MIC80 (Candida albicans [3]): 62 µg/mL
O=C1NC(=O)N(c2ccccc2)C(=O)C1C(=O)c1ccc(O)cc1 (stereo not given),inactive,inactive,
CN(C)c1ccc(CC2(CCCc3ccccc3)C(=O)NC(=O)NC2=O)cc1,inactive,inactive,
O=C1NC(=O)C(/C=N/Nc2ccc([N+](=O)[O-])cc2)C(=O)N1,,,Activity (Nakaseomyces glabratus [6]): Active; Activity (Nakaseomyces glabratus [7]): Active; Activity (Nakaseomyces glabratus [8]): Active; Activity (Candida albicans [9]): Active; Activity (Candida albicans [10]): Active; Activity (Candida albicans [11]): Active; Activity (Candida albicans [12]): Dose-dependent effect; Activity (HepG2 [13]): Toxic; viability at 24 h [14]: 80%; MIC80 (Nakaseomyces glabratus [2]): 1 µg/mL; MIC80 (Candida albicans [3]): 2 µg/mL
O=C1NC(=O)C(C(=O)c2ccc(O)cc2)C(=O)N1,inactive,inactive,
O=C1NC(=O)C(Cc2ccccc2)(Cc2ccccc2)C(=O)N1,inactive,inactive,
O=C1NC(=O)C(Cc2ccc3ccccc3c2)C(=O)N1,inactive,inactive,
CC(=O)C1C(=O)NC(=O)NC1=O,inactive,inactive,
COc1ccc(C(=O)N/N=C/C2C(=O)NC(=O)NC2=O)cc1,,,inhibition at 62 µg/mL (Nakaseomyces glabratus [15]): < 50%; MIC80 (Nakaseomyces glabratus [2]): 62 µg/mL; MIC80 (Candida albicans [3]): inactive
CN/N=C(\C)C1C(=O)NC(=O)NC1=O,,,inhibition at 31 µg/mL (Nakaseomyces glabratus [16]): < 50%; MIC80 (Nakaseomyces glabratus [2]): 31 µg/mL; MIC80 (Candida albicans [3]): inactive
CN1C(=O)C(C(=O)c2ccc([N+](=O)[O-])cc2)C(=O)N(C)C1=O,inactive,inactive,
O=C1NC(=O)C(C(=O)c2cccc([N+](=O)[O-])c2)C(=O)N1,inactive,inactive,
COc1ccc(C(=O)C2C(=O)N(C)C(=O)N(C)C2=O)cc1,inactive,inactive,
CCCCN1C(=O)NC(=O)C(C(=O)c2ccc(OC)cc2)C1=O (stereo not given),inactive,inactive,
CN1C(=O)C(CCCc2ccccc2)C(=O)N(C)C1=O,inactive,inactive,
O=C1NC(=O)C(C2CCCCC2)C(=O)N1,inactive,inactive,
CN1C(=O)C(/C=N/Nc2ccccc2)C(=O)N(C)C1=O,,,Activity (HepG2 [13]): Toxic; viability at 24 h [14]: 80%; MIC80 (Nakaseomyces glabratus [2]): 2 µg/mL; MIC80 (Candida albicans [3]): 4 µg/mL
O=C1NC(=O)C(/C=N/NC(=O)c2ccc([N+](=O)[O-])cc2)C(=O)N1,,,inhibition at 16 µg/mL (Nakaseomyces glabratus [17]): < 50%; inhibition at 62 µg/mL (Candida albicans [1]): < 50%; MIC80 (Nakaseomyces glabratus [2]): 16 µg/mL; MIC80 (Candida albicans [3]): 62 µg/mL
CC(=O)C1C(=O)NC(=O)N(c2ccccc2)C1=O (stereo not given),inactive,inactive,
CC(C)C1C(=O)NC(=O)N(c2ccccc2)C1=O (stereo not given),inactive,inactive,
O=C1NC(=O)C(Cc2ccc(O)cc2)C(=O)N1,inactive,inactive,
CN1C(=O)C(C(=O)c2cccc([N+](=O)[O-])c2)C(=O)N(C)C1=O,inactive,inactive,

Compound,Activity (Nakaseomyces glabratus [4]),Activity (Candida albicans [5]),other results
O=C1NC(=O)C(/C=N/c2ccccc2O)C(=O)N1,,,inhibition at 8 µg/mL (Candida albicans [18]): < 50%; MIC80 (Nakaseomyces glabratus [2]): inactive; MIC80 (Candida albicans [3]): 8 µg/mL
CN1C(=O)NC(=O)C(C(=O)c2ccccc2)C1=O (stereo not given),inactive,inactive,
O=C1NC(=O)C(C(=O)c2ccccc2)C(=O)N1,inactive,inactive,
CN(C)c1ccc(CC2(Cc3ccc(N(C)C)cc3)C(=O)NC(=O)NC2=O)cc1,inactive,inactive,
CN1C(=O)C(C(=O)c2ccc(O)cc2)C(=O)N(C)C1=O,inactive,inactive,
C/C(=N\Nc1ccccc1)C1C(=O)N(C)C(=O)N(C)C1=O,,,Activity (HepG2 [13]): Toxic; viability at 24 h [19]: 35%; MIC80 (Nakaseomyces glabratus [2]): 2 µg/mL; MIC80 (Candida albicans [3]): 2 µg/mL
O=C1NC(=O)C(CCCC2CCCCC2)C(=O)N1,inactive,inactive,
COc1ccc(C(=O)C2C(=O)NC(=O)NC2=O)cc1,inactive,inactive,
O=C1NC(=O)C(CCCc2ccccc2)C(=O)N1,inactive,inactive,
CN1C(=O)C(C(=O)c2ccccc2)C(=O)N(C)C1=O,inactive,inactive,
O=CC1C(=O)NC(=O)NC1=O,inactive,inactive,
O=C1NC(=O)N(c2ccccc2)C(=O)C1CC1CCC(O)CC1 (stereo not given),inactive,inactive,
CN1C(=O)C(C(=O)c2cc([N+](=O)[O-])cc([N+](=O)[O-])c2)C(=O)N(C)C1=O,inactive,inactive,
O=C1NC(=O)C(C(=O)c2ccc([N+](=O)[O-])cc2)C(=O)N1,inactive,inactive,
O=C1NC(=O)C(C(=O)c2cc([N+](=O)[O-])cc([N+](=O)[O-])c2)C(=O)N1,inactive,inactive,
CN1C(=O)NC(=O)C(C=O)C1=O (stereo not given),inactive,inactive,
Cc1ccc(S(=O)(=O)N/N=C/C2C(=O)NC(=O)NC2=O)cc1,,,inhibition at 16 µg/mL (Candida albicans [20]): < 50%; MIC80 (Nakaseomyces glabratus [2]): inactive; MIC80 (Candida albicans [3]): 16 µg/mL
CN1C(=O)C(/C=N/Nc2ccc([N+](=O)[O-])cc2)C(=O)N(C)C1=O,,,Activity (HepG2 [13]): Toxic; viability at 24 h [14]: 80%; MIC80 (Nakaseomyces glabratus [2]): 2 µg/mL; MIC80 (Candida albicans [3]): 2 µg/mL
C/C(=N\Nc1ccc([N+](=O)[O-])cc1)C1C(=O)NC(=O)NC1=O,,,Activity (HepG2 [13]): Toxic; viability at 24 h [19]: 35%; MIC80 (Nakaseomyces glabratus [2]): 2 µg/mL; MIC80 (Candida albicans [3]): 2 µg/mL
CCCCN1C(=O)NC(=O)C(C(=O)c2ccc(O)cc2)C1=O (stereo not given),inactive,inactive,
CCCCCCCC1C(=O)NC(=O)NC1=O,inactive,inactive,
O=C1NC(=O)C(CC2CCC(O)CC2)C(=O)N1 (stereo not given),inactive,inactive,
CN1C(=O)C(/C=N/c2ccccc2O)C(=O)N(C)C1=O,,,Activity (HepG2 [21]): Toxic; viability at 24 h [22]: 35%; inhibition at 8 µg/mL (Candida albicans [18]): < 50%; MIC80 (Nakaseomyces glabratus [2]): inactive; MIC80 (Candida albicans [3]): 8 µg/mL
CN/N=C/C1C(=O)N(C)C(=O)N(C)C1=O,,,inhibition at 62 µg/mL (Candida albicans [1]): < 50%; MIC80 (Nakaseomyces glabratus [2]): 125 µg/mL; MIC80 (Candida albicans [3]): 62 µg/mL
